Published values from different studies.
Protocols differ between the studies behind these lines.

Compound | assay | system | setting | endpoint | result
COCC(=O)N1CCC[C@H](C(=O)NCc2nc(-c3ccc(C#N)cc3)cs2)C1 | metabolic stability | male Sprague-Dawley rat, liver microsomes | 0.5 µM | scaled CLint | 30 mL/min/kg
CN1CCC(Oc2ccc3c(=O)c4c(F)cc(Cl)cc4[nH]c3c2)CC1 | metabolic stability | human, liver microsomes | 1 µM, pH 7.4 | microsomal CLint | 24.9 µL/min/mg
C[C@]1(O)CCCN(c2nc(Nc3ccc(S(=O)(=O)N[C@H]4CC[C@H](CN5CCN(c6ccc(C7CCC(=O)NC7=O)c(F)c6)CC5)CC4)cc3F)ncc2C(F)(F)F)C1 (stereo partly shown) | metabolic stability | rat, liver microsomes | 1 µM | scaled CLint | < 21 mL/min/kg
CN1CCN(c2cccc(-c3ccc4ncnc(Nc5ncco5)c4c3)c2)CC1 | shake flask | aqueous buffer | pH 7.4 | logD | 3.3
CC1(C)NC(=O)N(c2cccc(C(F)(F)F)n2)C1=O | HPLC |  | pH 7.4 | chromatographic logD | 1.6
COc1ccc2c(c1)CN(C(=O)CCN1CCC(Cc3ccccc3)CC1)CC[S@@+]2[O-] |  | male human, plasma | intravenous, 0.01 mg/kg, healthy volunteers | clearance | 235 mL/min
CC1(C)NC(=O)N(c2ccc(F)c(CC(F)(F)F)c2)C1=O | HPLC |  | pH 7.4 | chromatographic logD | 2.7
Clc1ccc(Nc2ncnc3ccc(-c4cccc(N5CCOCC5)c4)cc23)cc1Cl | shake flask | aqueous buffer | pH 7.4 | logD | > 4.2
COCC(=O)N1CCC[C@H](C(=O)NCc2nc(-c3ccccc3)cs2)C1 | metabolic stability | male Sprague-Dawley rat, hepatocytes | 0.5 µM | scaled CLint | 32 mL/min/kg
Cc1cc(S(=O)(=O)N[C@H]2CC[C@H](N3CCN(CC4CCN(c5cccc6c5n(C)c(=O)n6C5CCC(=O)NC5=O)CC4)CC3)CC2)ccc1Nc1ncc(C(F)(F)F)c(N2CCC[C@](C)(O)C2)n1 (stereo partly shown) | metabolic stability | human, liver microsomes | 1 µM | scaled CLint | 33 mL/min/kg
O=c1c2c([nH]c3cc(OC(F)(F)F)ccc13)CCCC2 | metabolic stability | human, liver microsomes | 1 µM, pH 7.4 | microsomal CLint | 173 µL/min/mg
FC(F)(F)c1cc(Nc2ncnc3ccc(-c4cccc(N5CCOCC5)c4)cc23)ccc1Cl | shake flask | aqueous buffer | pH 7.4 | logD | > 4.1
CC1(C)NC(=O)N(c2ccc3c(c2)OC(F)(F)O3)C1=O | HPLC |  | pH 7.4 | chromatographic logD | 2.5
O=c1c2c([nH]c3c(Oc4ccc(OC(F)(F)F)cc4)cccc13)CCCC2 | metabolic stability | human, liver microsomes | 1 µM, pH 7.4 | microsomal CLint | 21 µL/min/mg
c1ccc(Oc2ccc(Nc3c4c(nc5ccccc35)CCC4)cc2)cc1 | HPLC |  | pH 7.4 | chromatographic logD | > 5.3
CCC(F)(F)c1cc(N2C(=O)NC(C)(C)C2=O)ccc1F | HPLC |  | pH 7.4 | chromatographic logD | 2.9
CCONC(=O)N1CCC[C@H](C(=O)N[C@@H](C)c2nc(-c3ccc(C#N)cc3)cs2)C1 | metabolic stability | male Sprague-Dawley rat, liver microsomes | 0.5 µM | microsomal CLint | 36 µL/min/mg

Compound | assay | system | setting | endpoint | result
O=C1NC2(CCS(=O)(=O)CC2)C(=O)N1c1ccc(F)c(C(F)(F)F)c1 | HPLC |  | pH 7.4 | chromatographic logD | 2.6
Cc1cc(S(=O)(=O)N[C@H]2CC[C@H](CN3CCN(c4cccc(NC5CCC(=O)NC5=O)c4)CC3)CC2)ccc1Nc1ncc(C(F)(F)F)c(N2CCC[C@](C)(O)C2)n1 (stereo partly shown) | metabolic stability | rat, liver microsomes | 1 µM | scaled CLint | < 21 mL/min/kg
C[C@@H](Oc1ccc(S(C)(=O)=O)cc1C(=O)N1C[C@@H]2C[C@]2(c2cc(C(F)(F)F)on2)C1)C(F)(F)F |  | human, plasma | oral, 10 mg, single dose, fasted | CL/F | 82.9 mL/min
CC(C)n1c(C2CCNCC2)nc2c([N+](=O)[O-])c(Br)c(Br)cc21 |  | human, urine | oral, 50 mg, single dose | renal clearance | 14.5 mL/min
CC(C)(N)COCC(=O)N1CCC[C@H](C(=O)NCc2nc(-c3ccc(C(F)(F)F)cc3)cs2)C1 | metabolic stability | human, liver microsomes | 0.5 µM | scaled CLint | < 4 mL/min/kg
Cc1cc(S(=O)(=O)N[C@]2(C)C[C@H](N3CCN(CC4CCN(c5ccc6c(c5F)n(C)c(=O)n6C5CCC(=O)NC5=O)CC4)CC3)C2)ccc1Nc1ncc(C(F)(F)F)c(N2CCC[C@](C)(O)C2)n1 (stereo partly shown) | metabolic stability | rat, liver microsomes | 1 µM | scaled CLint | < 21 mL/min/kg
OC[C@H]1O[C@@H](c2cc(Cc3ccc(C4CC4)cc3)c(Cl)c3c2CCO3)[C@H](O)[C@@H](O)[C@@H]1O |  | human, plasma | oral, 0.3 mg, single dose, fasted | CL/F | 157 mL/min
c1cc(-c2ccc3ncnc(Nc4ncco4)c3c2)cc(N2CC3CCC(C2)O3)c1 | shake flask | aqueous buffer | pH 7.4 | logD | > 3.6
N[C@@H](COCC(=O)N1CCC[C@H](C(=O)NCc2nc(-c3ccc(C(F)(F)F)cc3)cs2)C1)c1ccccc1 | metabolic stability | human, liver microsomes | 0.5 µM | microsomal CLint | 65 µL/min/mg
CC1(C)NC(=O)N(c2ccc(F)c(S(C)(=O)=O)c2)C1=O | HPLC |  | pH 7.4 | chromatographic logD | 1.2
NCCOCC(=O)N1CCC[C@H](C(=O)NCc2nc(-c3ccc(C(F)(F)F)cc3)cs2)C1 | metabolic stability | male Sprague-Dawley rat, hepatocytes | 0.5 µM | scaled CLint | < 4.2 mL/min/kg
Cc1cc(S(=O)(=O)NC2CC(N3CC[C@@H](OC4CN(c5cccc6c5n(C)c(=O)n6C5CCC(=O)NC5=O)C4)[C@H](F)C3)C2)ccc1Nc1ncc(C(F)(F)F)c(N2CCC[C@](C)(O)C2)n1 (stereo partly shown) | metabolic stability | human, liver microsomes | 1 µM | scaled CLint | 28 mL/min/kg
CC1(C)NC(=O)N(c2cc(C(F)(F)F)c(F)cc2C#N)C1=O | HPLC |  | pH 7.4 | chromatographic logD | 2.8
CCOCC(=O)N1CCC[C@H](C(=O)NCc2nc(-c3ccc(C#N)nc3)cs2)C1 | metabolic stability | male Sprague-Dawley rat, liver microsomes | 0.5 µM | microsomal CLint | 11 µL/min/mg
Cc1cc(S(=O)(=O)NC2CC(N3CCN(CC4CCN(c5ccc6c(c5F)n(C)c(=O)n6C5CCC(=O)NC5=O)CC4)CC3)C2)ccc1Nc1ncc(C(F)(F)F)c(N2CCCC(C)(O)C2)n1 (stereo not shown) | metabolic stability | human, liver microsomes | 1 µM | scaled CLint | 22 mL/min/kg
CCOCC(=O)N1CC[C@@H](C)[C@H](C(=O)NCc2nc(-c3ccc(C)nc3)cs2)C1 (racemic) | metabolic stability | human, liver microsomes | 0.5 µM | microsomal CLint | 6.9 µL/min/mg
Cc1cc(S(=O)(=O)NC2CC(N3CCN(CC4CCN(c5ccc(NC6CCC(=O)NC6=O)cc5C)CC4)CC3)C2)ccc1Nc1ncc(C(F)(F)F)c(N2CCC[C@](C)(O)C2)n1 (stereo partly shown) | metabolic stability | rat, liver microsomes | 1 µM | scaled CLint | < 21 mL/min/kg
